According to ChEMBL document CHEMBL4732044, “Discovery of a promising agent IQZ23 for the treatment of obesity and related metabolic disorders” (Eur J Med Chem, 2020):
Converted amounts (≈) assume the structure as drawn. The source made the active and inactive calls. No cut-off for these calls is given here.

Key:
[1] = MRT(0 to infinity) in Sprague-Dawley rat at 5 mg/kg, po up to 24 hrs by LC-MS/MS analysis; type: ADME, organism-based; conditions: in vivo
Summary of the method: (§1)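 Male SD rats (180–220 g, n = 3) received compound in ethanol/saline (5:95), either intravenously at 2 mg/kg or intragastrically at 5 mg/kg. Plasma was sampled at 0, 0.5, 1, 2, 4, 8, 12 and 24 h. Concentrations were measured by LC-MS/MS, and PK parameters were calculated from the concentration–time data.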

[2] = Half life in Sprague-Dawley rat liver microsomes assessed as rate constant […] up to 60 mins in presence of NADPH by LC-MS/MS analysis; type: ADME, Microsome
3T3-L1 [3] = experiment: Activation of AMPK pathway in mouse 3T3-L1 cells assessed as increase in number of mitochondria copy at 1 uM after 24 hrs by mito-tracker staining based Confocal microscopic method; conditions: filed as activator
Summary of the method: (§2)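 3T3-L1 cells grown in DMEM with 10% FBS at 37 °C and 5% CO2. After treatment, cells were stained for 30 min at 37 °C in the dark with 1 µM Mito-Tracker plus Hoechst 33342 (1:1000) and imaged by confocal microscopy (excitation 633 and 405 nm). Mitochondrial copy number was also taken as the mtDNA/nDNA ratio by PCR (cytochrome C versus 18S rRNA).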

3T3-L1 [4] = experiment: Activation of AMPK pathway in adipogenic cocktail-induced mouse 3T3-L1 cells assessed as increase in phosphorylation AMPKalpha at Thr172 residue at 0.01 to 1 uM after 24 hrs by Western blot analysis; type: cell-based; conditions: filed as activator, dose 0.01-1 µM
Summary of the method: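 Confluent 3T3-L1 pre-adipocytes exposed to adipogenic cocktail for 24 h with or without compound (0, 0.01, 0.1, 1 µM); DMSO vehicle. Lysates analysed by SDS-PAGE/Western blot for pAMPKα (Thr-172), normalized to actin, Ctrl set as 1. N = 4 independent experiments.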

3T3-L1 [5] = experiment: Inhibition of mouse 3T3-L1 cells adipocyte differentiation assessed as reduction in adipogenic cocktail-induced C/EBPalpha mRNA expression after 24 hrs by RT-qPCR analysis; type: functional, cell-based; conditions: dose 0.01-1 µM
Summary of the method: (§3)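 Confluent 3T3-L1 preadipocytes received differentiation cocktail (0.5 mM IBMX, 100 ng/mL dexamethasone, 2 µg/mL insulin) with compound (0.01–1 µM; metformin 1 mM) for 24 h. mRNA was measured by SYBR Green RT-qPCR (30 cycles), normalized to β-actin, with the differentiated control set to 1. N = 4 independent experiments.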

[6] = AUC(0 to t) in Sprague-Dawley rat at 5 mg/kg, po up to 24 hrs by LC-MS/MS analysis; type: ADME, organism-based; set-up: route oral, dose 5 mg/kg, time <=24; conditions: in vivo
Summary of the method: (§4)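 Male Sprague-Dawley rats (180-220 g, n = 3) were dosed intragastrically at 5 mg/kg in ethanol/saline (5:95). Plasma was collected at 0, 30 min, 1, 2, 4, 8, 12 and 24 h post-dose and quantified by LC-MS/MS. Pharmacokinetic parameters were derived from the plasma concentration-time profile.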

[7] = target: RAC-alpha serine/threonine-protein kinase (Mus musculus) (UniProt P31750); experiment: Activation of AKT in mouse C2C12 cells assessed as AKT phosphorylation at […] 308 residue at 1 uM after 6 hrs by Western blot analysis; type: cell-based
Summary of the method: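 C2C12 myoblasts kept in DMEM with 10% FBS and 1% penicillin/streptomycin at 37 °C under 5% CO2.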

[8] = Stability in Sprague-Dawley rat liver microsomes assessed as remaining compound […] up to 60 mins in presence of NADPH by LC-MS/MS analysis; type: ADME, Microsome; conditions: read-out: Stabilty
3T3-L1 [9] = experiment: Activation of AMPK pathway in mouse 3T3-L1 cells assessed as increase in oxygen consumption at 1 uM after 5 to 10 mins by XF-96 cell analyzer method; type: cell-based; conditions: filed as activator, time 5-10 min
Summary of the method: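 3T3-L1 cells seeded in quintuplicate at 5000 cells/well in an XF-96 plate. Equilibrated in assay medium at 37 °C for 30 min. Baseline OCR measured over 3–5 min, then compound injected to final concentration and OCR measured at set time points. Cell number counted at end.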

3T3-L1 [10] = experiment: Inhibition of mouse 3T3-L1 cells adipocyte differentiation assessed as reduction in adipogenic cocktail-induced C/EBPbeta mRNA expression after 24 hrs by RT-qPCR analysis; type: functional, cell-based; conditions: dose 0.01-1 µM; summary of the method: as §3
[11] = Effect on total AKT level in mouse C2C12 cells at 1 uM after 6 hrs by Western blot analysis; type: ADME, cell-based; conditions: c2c12, 6 h
[12] = Intrinsic clearance in Sprague-Dawley rat liver microsomes assessed as rate constant […] up to 60 mins in presence of NADPH by LC-MS/MS analysis; type: ADME, Microsome; conditions: read-out: CLH
[13] = Aqueous solubility in PBS buffer at pH 7.4 after 24 hrs; type: physicochemical
3T3-L1 [14] = experiment: Inhibition of mouse 3T3-L1 cells adipocyte differentiation assessed as reduction in adipogenic cocktail-induced C/EBPdelta mRNA expression after 24 hrs by RT-qPCR analysis; type: functional, cell-based; conditions: dose 0.01-1 µM; summary of the method: as §3
[15] = Oral bioavailability in Sprague-Dawley rat at 5 mg/kg up to 24 hrs by LC-MS/MS analysis; type: ADME, organism-based; conditions: in vivo; summary of the method: as §1
[16] = AUC(0 to infinity) in Sprague-Dawley rat at 5 mg/kg, po up to 24 hrs by LC-MS/MS analysis; type: ADME, organism-based; set-up: route oral, dose 5 mg/kg, time <=24; conditions: in vivo; summary of the method: as §4
[17] = Half life in Sprague-Dawley rat at 5 mg/kg, po up to 24 hrs by LC-MS/MS analysis; type: ADME, organism-based; conditions: in vivo; summary of the method: as §1
[18] = Tmax in Sprague-Dawley rat at 5 mg/kg, po up to 24 hrs by LC-MS/MS analysis; type: ADME, organism-based; conditions: in vivo
Summary of the method: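 Male Sprague-Dawley rats (180-220 g, n = 3) were dosed intragastrically at 5 mg/kg in ethanol/saline (5:95); a separate iv arm received 2 mg/kg. Blood was drawn at 0, 30 min, 1, 2, 4, 8, 12 and 24 h and centrifuged to obtain plasma. Drug levels were measured by LC-MS/MS, and pharmacokinetic parameters were calculated from the concentration–time data.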

3T3-L1 [19] = experiment: Activation of AMPK pathway in mouse 3T3-L1 cells assessed as increase in number of mitochondria copy at 1 uM after 24 hrs in presence of compound C by mito-tracker staining based Confocal microscopic method; summary of the method: as §2
3T3-L1 [20] = experiment: Lipid lowering activity in mouse 3T3-L1 cells assessed as reduction in adipogenic cocktail-induced triglyceride levels at 1 uM incubated for 6 days by GPO-POD assay relative to control; type: functional; set-up: scale not given: the % may be the effect or the level left; conditions: time 6 day
Summary of the method: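 Confluent 3T3-L1 cells were treated from day 0 in cocktail (IBMX, dexamethasone, insulin) for 3 days, then re-dosed in insulin medium for 3 more days. For dose–response, concentrations were 0–10 µM (0.01, 0.1, 0.3, 1, 3, 10). On day 6, cells were lysed in 0.2% Triton X-100 and TG was measured by GPO-POD and normalized to BCA protein as % of control. EC50 was fitted from the dose–response. N = 4.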

[21] = Cmax in Sprague-Dawley rat at 5 mg/kg, po up to 24 hrs by LC-MS/MS analysis; type: ADME, organism-based; set-up: route oral, dose 5 mg/kg, time <=24; conditions: in vivo; summary of the method: as §1
3T3-L1 [22] = experiment: Inhibition of mouse 3T3-L1 cells adipocyte differentiation assessed as reduction in adipogenic cocktail-induced PPARgamma mRNA expression after 24 hrs by RT-qPCR analysis; type: functional, cell-based; conditions: dose 0.01-1 µM; summary of the method: as §3

Chain of RAC-alpha serine/threonine-protein kinase (Mus musculus) (P31750 whole entry): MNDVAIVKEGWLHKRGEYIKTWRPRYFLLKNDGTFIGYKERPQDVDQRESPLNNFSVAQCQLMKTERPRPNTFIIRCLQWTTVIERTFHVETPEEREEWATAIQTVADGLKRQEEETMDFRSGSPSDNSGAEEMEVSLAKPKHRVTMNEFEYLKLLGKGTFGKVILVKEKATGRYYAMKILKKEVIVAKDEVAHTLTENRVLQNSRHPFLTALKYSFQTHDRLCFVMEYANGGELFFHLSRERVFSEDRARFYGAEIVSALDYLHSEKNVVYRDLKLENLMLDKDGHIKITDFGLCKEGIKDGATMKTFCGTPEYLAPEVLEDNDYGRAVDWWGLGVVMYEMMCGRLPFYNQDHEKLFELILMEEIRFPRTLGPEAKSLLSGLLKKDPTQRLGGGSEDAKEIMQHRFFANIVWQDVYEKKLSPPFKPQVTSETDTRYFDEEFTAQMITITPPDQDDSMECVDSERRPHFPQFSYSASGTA

Row | Structure (SMILES) | MRT inf [1] | half-life [2] | Activity (3T3-L1 [3]) | Activity (3T3-L1 [4]) | inhibition (3T3-L1 [5]) | AUC(0-t) at 24 h [6] | Activity [7] | remaining at 1 h [8] | Activity (3T3-L1 [9]) | inhibition (3T3-L1 [10]) | Activity [11] | microsomal CLint [12] | solubility at 24 h [13] | inhibition (3T3-L1 [14]) | bioavailability [15] | AUC(0-inf) [16] | half-life [17] | Tmax [18] | Activity (3T3-L1 [19]) | Activity (3T3-L1 [20]) | also measured
1 | COc1ccc2[nH]c(-c3nc(NCCCCN4CCCC4)c4ccccc4n3)c(C=O)c2c1 | 7.5 h | 187 min | Active | Active | Dose-dependent effect | 374 ng·h/mL | inactive | 80.7% | Active | Dose-dependent effect | Non-Toxic | 3.7 µL/min/mg | 73.3 µg/mL (≈ 165 µM) | Dose-dependent effect | 48.6% | 384 ng·h/mL | 252 min | 4 h | inactive | >=50% | Cmax [21]: 37.1 ng/mL; inhibition (3T3-L1 [22]): Dose-dependent effect
2 | CN(C)CCCNc1nc(-c2[nH]c3ccccc3c2C=O)nc2ccccc12 | 9.62 h | 131 min | Active | Active | Dose-dependent effect | 247 ng·h/mL | inactive | 71% | Active | Dose-dependent effect | Non-Toxic | 6.3 µL/min/mg | 41.1 µg/mL (≈ 110 µM) | Dose-dependent effect | 43.8% | 294 ng·h/mL | 306 min | 4.7 h | inactive | 79.2% | Cmax [21]: 23.8 ng/mL; inhibition (3T3-L1 [22]): Dose-dependent effect
